Laboratory results: ChEMBL document CHEMBL3616374, “Structure-Activity Relationship Studies of Orally Active Antimalarial 2,4-Diamino-thienopyrimidines” (J Med Chem, 2015)
≈ marks a conversion by molar mass, not a printed value.

Columns and labels:
Plasmodium falciparum [1] = experiment: Antiplasmodial activity against multidrug-sensitive Plasmodium falciparum NF54 by [3H]-hypoxanthine incorporation assay; type: functional, organism-based
Summary of the method: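 IC50 against P. falciparum NF54 was run with chloroquine and artesunate as reference drugs in every experiment. Values are the mean of at least 2 independent experiments.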

[2] = Solubility of the compound in phosphate buffer at pH 6.5; type: physicochemical
Summary of the method: (§1)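 Solubility was measured by a scaled-down shake flask method.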

[3] = Solubility of the compound in 0.01 M HCl at pH 2; type: physicochemical; summary of the method: as §1
[4] = Metabolic stability of the compound in human liver microsomes at 0.1 uM after 30 mins by LC-MS/MS analysis; type: ADME; conditions: read-out: Stability
Summary of the method: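 A one-point microsomal stability assay was used, expressed as the percentage of parent compound remaining after 30 min incubation.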

Plasmodium falciparum [5] = experiment: Antiplasmodial activity against multidrug-resistant Plasmodium falciparum K1 by [3H]-hypoxanthine incorporation assay; type: functional, organism-based
Summary of the method: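 In vitro IC50 against the multidrug-resistant K1 strain of P. falciparum. Chloroquine and artesunate were run as reference drugs in every experiment. Values are means of ≥2 independent experiments.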

[6] = target: Voltage-gated inwardly rectifying potassium channel KCNH2 (Homo sapiens, UniProt Q12809); experiment: Inhibition of human ERG expressed in CHO cells by patch clamp electrophysiology assay; type: cell-based
[7] = Partition coefficient, log D of the compound at pH 7.4 by HPLC chromatographic method; type: physicochemical; conditions: octanol/water
Summary of the method: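 logD was estimated by HPLC-DAD-MS.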

[8] = Degradation half-life in human liver microsomes at 0.1 uM by LC-MS/MS analysis; type: ADME
[9] = Intrinsic clearance in human liver microsomes assessed per mg of protein at 0.1 uM by LC-MS/MS analysis; type: ADME; conditions: read-out: CLH
Plasmodium berghei [10] = experiment: Antimalarial activity against GFP-transfected Plasmodium berghei ANKA infected in NMRI mouse assessed as reduction of parasitemia in blood at 50 mg/kg, po qd for 4 days by flow cytometry analysis; type: functional; parameters: scale not given: the % may be the effect or the level left
Summary of the method: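 In P. berghei-infected mice, compound was dissolved or suspended in a standard non-solubilizing HPMC suspension vehicle and given orally once daily for 4 days (4 × 50 mg/kg). Parasitemia reduction was expressed as % relative to untreated control mice. Mean survival time in days was also recorded.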

Mus musculus [11] = experiment: Acute toxicity in GFP-transfected Plasmodium berghei ANKA infected NMRI mouse at 50 mg/kg, po qd for 4 days; type: organism-based; conditions: in vivo, 96 h
Summary of the method: (§2)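 P. berghei-infected mice dosed orally at 50 mg/kg once daily for 4 days. Compound was dissolved or suspended in a standard non-solubilizing HPMC suspension vehicle. Mice were watched for acute toxicity after dosing. Parasitemia reduction was calculated against untreated infected controls, and survival was recorded as mean survival time in days.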

Plasmodium berghei [12] = experiment: Antimalarial activity against GFP-transfected Plasmodium berghei ANKA infected in NMRI mouse assessed as mean survival time at 50 mg/kg, po qd for 4 days by flow cytometry analysis; type: functional; summary of the method: as §2
[13] = AUC (0 to 24 hrs) in BALB/C mouse at 50 mg/kg, po; type: ADME, organism-based; parameters: time < 24 hr, dose 50 mg/kg, route oral; conditions: in vivo
Mus musculus [14] = experiment: Dose normalized AUC (0 to 5 hrs) in BALB/C mouse at 50 mg/kg, po; type: ADME, organism-based; conditions: in vivo
Vero = experiment: Cytotoxicity against African green monkey Vero cells after 48 hrs by MTT assay; type: cell-based; conditions: chlorocebus sabaeus
[15] = Cmax in BALB/C mouse at 50 mg/kg, po; type: ADME, organism-based; parameters: dose 50 mg/kg, route oral; conditions: in vivo
[16] = Selectivity index ratio of IC50 for African green monkey Vero cells to IC50 for Plasmodium falciparum NF54; type: functional

Voltage-gated inwardly rectifying potassium channel KCNH2, sequence (Q12809 whole entry): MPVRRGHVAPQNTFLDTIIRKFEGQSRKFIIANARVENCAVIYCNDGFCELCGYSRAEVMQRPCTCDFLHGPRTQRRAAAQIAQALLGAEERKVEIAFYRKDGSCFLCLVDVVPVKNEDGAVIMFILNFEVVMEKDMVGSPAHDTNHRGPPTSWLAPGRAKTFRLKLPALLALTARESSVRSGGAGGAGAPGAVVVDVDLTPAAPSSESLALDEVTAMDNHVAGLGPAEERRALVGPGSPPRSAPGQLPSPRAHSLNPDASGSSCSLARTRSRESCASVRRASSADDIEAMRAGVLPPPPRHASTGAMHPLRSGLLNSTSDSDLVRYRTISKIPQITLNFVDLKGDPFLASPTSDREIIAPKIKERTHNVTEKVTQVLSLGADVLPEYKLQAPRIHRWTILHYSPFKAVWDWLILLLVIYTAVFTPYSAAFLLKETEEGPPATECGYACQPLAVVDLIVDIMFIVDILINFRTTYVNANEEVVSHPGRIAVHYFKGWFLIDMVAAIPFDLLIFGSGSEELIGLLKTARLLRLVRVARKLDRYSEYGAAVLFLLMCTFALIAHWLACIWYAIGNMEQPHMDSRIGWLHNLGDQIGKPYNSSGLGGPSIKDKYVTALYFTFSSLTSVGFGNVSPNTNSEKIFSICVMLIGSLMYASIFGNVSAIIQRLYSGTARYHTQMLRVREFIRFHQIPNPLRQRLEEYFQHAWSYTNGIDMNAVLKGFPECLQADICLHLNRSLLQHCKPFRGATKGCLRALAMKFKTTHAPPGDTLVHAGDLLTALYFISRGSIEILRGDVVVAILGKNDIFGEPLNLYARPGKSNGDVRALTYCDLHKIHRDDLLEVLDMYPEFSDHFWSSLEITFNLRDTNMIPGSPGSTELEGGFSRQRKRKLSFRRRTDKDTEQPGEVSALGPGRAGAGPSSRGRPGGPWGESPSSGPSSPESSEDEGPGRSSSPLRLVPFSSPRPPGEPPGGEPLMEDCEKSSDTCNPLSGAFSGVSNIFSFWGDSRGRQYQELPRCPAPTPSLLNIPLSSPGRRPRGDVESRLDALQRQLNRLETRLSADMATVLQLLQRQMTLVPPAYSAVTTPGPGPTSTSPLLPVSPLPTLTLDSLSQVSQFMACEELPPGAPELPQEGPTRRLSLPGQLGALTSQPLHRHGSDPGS

Structure (SMILES) | IC50 (Plasmodium falciparum [1]) [nM] | solubility [2] [µg/mL] | solubility [3] [µg/mL] | remaining at 0.5 h, 0.1 µM [4] [%] | IC50 (Plasmodium falciparum [5]) [nM] | also measured
CN(C)CCCNc1ncnc2cc(-c3ccc(C(F)(F)F)cc3)sc12 | 500 | 205 (≈ 539 µM) | 209 (≈ 549 µM) | 91 |  | 
Nc1nc(N2CCC(F)(F)CC2)c2sc(-c3ccc(C(F)(F)F)cc3)cc2n1 | > 2380 |  |  |  |  | 
CNc1nc(NCCCN)c2sc(-c3ccc(C(F)(F)F)cc3)cc2n1 | > 2610 |  |  |  | > 2610 | 
CNc1nc(NCC(F)(F)F)c2sc(-c3ccc(C(F)(F)F)cc3)cc2n1 | 47 | < 5 | 28 (≈ 68.9 µM) | 75 | 138 | IC50 [6]: > 33000 nM
Nc1nc(NC2CCS(=O)(=O)CC2)c2sc(-c3ccc(C(F)(F)F)cc3)cc2n1 | 678 |  |  |  |  | 
CNc1nc(N)c2sc(-c3ccc(C(F)(F)F)cc3)cc2n1 | 1160 | 3.1 (≈ 9.56 µM) | > 100 |  |  | chromatographic logD [7]: 3.4
CNc1nc(NCCCN2CCOCC2)c2sc(-c3ccc(C(F)(F)F)cc3)cc2n1 | 43 | 96 (≈ 213 µM) | 196 (≈ 434 µM) |  |  | half-life at 0.1 µM [8]: 0.398 h; microsomal CLint at 0.1 µM [9]: 72.4 µL/min/mg
Nc1nc(NC2CCNC2)c2sc(-c3ccc(C(F)(F)F)cc3)cc2n1 (centres undefined) | 100 | 155 (≈ 409 µM) | 155 (≈ 409 µM) |  | 116 | half-life at 0.1 µM [8]: > 2.5 h; IC50 [6]: 2400 nM; microsomal CLint at 0.1 µM [9]: < 11.6 µL/min/mg
Nc1nc(NC2CNC2)c2sc(-c3ccc(C(F)(F)F)cc3)cc2n1 | 936 |  |  |  |  | 
CN(C)CCCNc1nc(N2CCNCC2)nc2cc(-c3ccc(C(F)(F)F)cc3)sc12 | 164 | 178 (≈ 383 µM) | 198 (≈ 426 µM) |  |  | half-life at 0.1 µM [8]: > 1.67 h; microsomal CLint at 0.1 µM [9]: < 17 µL/min/mg
Nc1nc(N2CCC(O)CC2)c2sc(-c3ccc(C(F)(F)F)cc3)cc2n1 | > 2540 |  |  |  |  | 
CN(C)CCCNc1nc(NCc2ccccc2)nc2cc(-c3ccc(C(F)(F)F)cc3)sc12 | 42 | < 5 | 208 (≈ 428 µM) | 100 |  | 
CNc1nc(OCCCN(C)C)c2sc(-c3ccc(C(F)(F)F)cc3)cc2n1 | 1830 | 174 (≈ 424 µM) | 174 (≈ 424 µM) |  | > 2440 | 
C[C@H]1[C@H](OC(=O)CCC(=O)O)O[C@@H]2O[C@@]3(C)CC[C@H]4[C@H](C)CC[C@@H]1[C@@]24OO3 [ARTESUNATE] | 4 |  |  |  | 3 | 
COc1nc(NCCCN(C)C)c2sc(-c3ccc(C(F)(F)F)cc3)cc2n1 | 1390 | < 5 | 214 (≈ 521 µM) |  | 1400 | half-life at 0.1 µM [8]: > 1.67 h; microsomal CLint at 0.1 µM [9]: < 17 µL/min/mg
Nc1nc(NC2CCNCC2)c2sc(-c3ccc(C(F)(F)F)cc3)cc2n1 | 25 | 168 (≈ 427 µM) | 168 (≈ 427 µM) | 100 | 24 | half-life at 0.1 µM [8]: > 2.5 h; Activity (Plasmodium berghei [10]): 78%; chromatographic logD [7]: 2.4; Activity (Mus musculus [11]): Non-toxic; MSD (Plasmodium berghei [12]): 7 days; microsomal CLint at 0.1 µM [9]: < 11.6 µL/min/mg
Nc1nc(NC2CCCCC2)c2sc(-c3ccc(C(F)(F)F)cc3)cc2n1 | 168 |  |  |  |  | 
CNc1nc(Nc2cccc(C(N)=O)c2)c2sc(-c3ccc(C(F)(F)F)cc3)cc2n1 | 52 | 8 (≈ 18 µM) | 85 (≈ 192 µM) | 83 | 113 | 
CNc1nc(NCCN2CCNCC2)c2sc(-c3ccc(C(F)(F)F)cc3)cc2n1 | 34 | 115 (≈ 263 µM) | 203 (≈ 465 µM) | 100 | 37 | 

Structure (SMILES) | IC50 (Plasmodium falciparum [1]) [nM] | solubility [2] [µg/mL] | solubility [3] [µg/mL] | remaining at 0.5 h, 0.1 µM [4] [%] | IC50 (Plasmodium falciparum [5]) [nM] | also measured
CNc1nc(NC2CCNCC2)c2sc(-c3ccc(C(F)(F)F)cc3)cc2n1 | 19 | 147 (≈ 361 µM) | 218 (≈ 535 µM) | 84 | 24 | AUC(0-t) at 24 h [13]: 25 µM·h; Activity (Plasmodium berghei [10]): 99.7%; AUC/dose (Mus musculus [14]): 4.24 min.ug/ml/(mg/kg); Activity (Vero): Non-toxic; Cmax [15]: 2470 nM; Activity (Mus musculus [11]): Non-toxic; MSD (Plasmodium berghei [12]): 12 days; Ratio IC50 [16]: >100
CNc1nc(N2CCC(N)CC2)c2sc(-c3ccc(C(F)(F)F)cc3)cc2n1 | 42 | 17 (≈ 41.7 µM) | > 200 | 93 |  | AUC(0-t) at 24 h [13]: 78.2 µM·h; Activity (Plasmodium berghei [10]): 81%; AUC/dose (Mus musculus [14]): 7.63 min.ug/ml/(mg/kg); Activity (Vero): Non-toxic; Cmax [15]: 3690 nM; Activity (Mus musculus [11]): Non-toxic; MSD (Plasmodium berghei [12]): 7 days; Ratio IC50 [16]: >100
Nc1nc(N2CCC(N)CC2)c2sc(-c3ccc(C(F)(F)F)cc3)cc2n1 | 20 | 134 (≈ 341 µM) | 134 (≈ 341 µM) | 100 | 33 | half-life at 0.1 µM [8]: > 2.5 h; AUC(0-t) at 24 h [13]: 21.6 µM·h; Activity (Plasmodium berghei [10]): 99.8%; AUC/dose (Mus musculus [14]): 2.63 min.ug/ml/(mg/kg); IC50 [6]: 6100 nM; Activity (Vero): Non-toxic; Cmax [15]: 1360 nM; chromatographic logD [7]: 2.4; MSD (Plasmodium berghei [12]): 26 days; microsomal CLint at 0.1 µM [9]: < 11.6 µL/min/mg; Ratio IC50 [16]: >100
CN(C)CCCNc1nc(N2CCOCC2)nc2cc(-c3ccc(C(F)(F)F)cc3)sc12 | > 2150 | < 5 | 211 (≈ 453 µM) | 92 |  | 
CNc1nc(NC2CC2)c2sc(-c3ccc(C(F)(F)F)cc3)cc2n1 | 137 | < 5 | 120 (≈ 329 µM) |  | 447 | half-life at 0.1 µM [8]: 1.15 h; microsomal CLint at 0.1 µM [9]: 25.2 µL/min/mg
CN(C)CCCNc1nc(N)nc2cc(-c3ccc(C(F)(F)F)cc3)sc12 | 57 | 148 (≈ 374 µM) | 210 (≈ 531 µM) | 94 |  | half-life at 0.1 µM [8]: 1.73 h; microsomal CLint at 0.1 µM [9]: 16.9 µL/min/mg
CS(=O)(=O)c1ccc(-c2nc(N3CCNCC3)nc3cc(-c4ccc(C(F)(F)F)cc4)sc23)cc1 | 1460 | < 5 | 174 (≈ 336 µM) |  |  | 
CNc1nc(NC2CCOCC2)c2sc(-c3ccc(C(F)(F)F)cc3)cc2n1 | 47 | < 5 | < 5 | 100 | 140 | 
N#CC1CCN(c2nc(N)nc3cc(-c4ccc(C(F)(F)F)cc4)sc23)CC1 | > 2480 |  |  |  |  | 
CNc1nc(NCCCO)c2sc(-c3ccc(C(F)(F)F)cc3)cc2n1 | 111 |  |  |  | 233 | 
CN1CCC(Nc2nc(N)nc3cc(-c4ccc(C(F)(F)F)cc4)sc23)CC1 | 50 | 147 (≈ 361 µM) | 147 (≈ 361 µM) | 95 |  | 
CNc1nc(NCCN2CCOCC2)c2sc(-c3ccc(C(F)(F)F)cc3)cc2n1 | 80 | 42 (≈ 96 µM) | 213 (≈ 487 µM) | 51 | 121 | 
CN(C)CCCNc1nc(N(C)C)nc2cc(-c3ccc(C(F)(F)F)cc3)sc12 | 100 | 168 (≈ 397 µM) | 212 (≈ 501 µM) | 66 |  | 
CNc1nc(N2CCNCC2)c2sc(-c3ccc(C(F)(F)F)cc3)cc2n1 | 95 |  |  |  |  | 
CN(C)CCCNc1nc(Cl)nc2cc(-c3ccc(C(F)(F)F)cc3)sc12 | 1080 |  |  |  |  | 
CNc1nc(-c2ccc(C(F)(F)F)cc2)c2sc(-c3ccc(C(F)(F)F)cc3)cc2n1 | > 2210 |  |  |  |  | 
Nc1nc(NC2CCOCC2)c2sc(-c3ccc(C(F)(F)F)cc3)cc2n1 | 451 | < 5 | < 5 | 98 |  | IC50 [6]: 700 nM
Nc1nc(NC2CCCNC2)c2sc(-c3ccc(C(F)(F)F)cc3)cc2n1 (centres undefined) | 36 | 125 (≈ 318 µM) | 125 (≈ 318 µM) | 69 |  | 
CNc1nc(NC(C)(C)C)c2sc(-c3ccc(C(F)(F)F)cc3)cc2n1 | 116 | < 1.6 | 1.6 (≈ 4.21 µM) |  |  | half-life at 0.1 µM [8]: 2.07 h; chromatographic logD [7]: > 5.3; microsomal CLint at 0.1 µM [9]: 14 µL/min/mg
